# Compound activity from PubChem.
# pPAFAH FP inh: pPAFAH (human) enzyme inhibition; 330,000 tested, 1.5% active; AID 463082; Q13093; inhibition, % at 3.39 µM; recombinant pPAFAH, FP-rhodamine probe fluorescence polarization;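 active = inhibition above the mean inhibition across the screen plus 3 SD, cut at about 25% in these data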;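 also: inhibitors block binding of the rhodamine activity-based probe so polarization drops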
# PAFAH1B3 FP inh: PAFAH1B3 (human) inhibition | recombinant PAFAH1B3, FP-rhodamine probe, fluorescence polarization | Q15102 | AID 492972 | 340,000 tested, 0.28% active | inhibition, % at 3.39 µM;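 active = inhibition above the screen-wide average of all tested compounds plus 3 SD, cut at about 25% in these data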
# Target sequence (Q15102 whole entry, looked up): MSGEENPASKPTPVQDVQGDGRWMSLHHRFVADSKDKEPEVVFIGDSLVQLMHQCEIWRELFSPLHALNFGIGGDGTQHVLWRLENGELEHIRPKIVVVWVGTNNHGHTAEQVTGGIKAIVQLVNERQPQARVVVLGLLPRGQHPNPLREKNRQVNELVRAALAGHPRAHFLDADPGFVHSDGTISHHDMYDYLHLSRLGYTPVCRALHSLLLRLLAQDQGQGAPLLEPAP
# PREPL inhibitor: inhibitors of human prolyl oligopeptidase-like enzyme PREPL; Q4J6C6; recombinant PREPL, fluorescence polarization activity-based probe; inhibition, % at 5.96 µM; 320,000 tested, 0.68% active; AID 2751
# Apaf1 inhib: inhibitors of human Apaf-1 apoptosome; inhibition, % at 20 µM; AID 489030; reconstituted apoptosome caspase-3 activity, DEVD-Rh110 fluorescence; O14727; 330,000 tested, 0.71% active; active = inhibition of at least 40% at 20 µM
#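 Material: reconstituted apoptosome with Apaf-1, cytochrome c, caspase-9, procaspase-3, dATP / Buffer or medium: pH 7.5 Hepes buffer with CHAPS, BSA, DTT / Also added: cytochrome c with DEVD-Rh110 / Schedule: compound with Apaf-1, dATP, procaspase-3 30 min, then 50 min reaction, room temperature / Technique: rhodamine 110 fluorescence at Ex 480/Em 540 nm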
# PAFAH2 inh: inhibitors of human PAFAH2; Q99487; recombinant PAFAH2, FP-rhodamine activity probe, fluorescence polarization; inhibition, % at 3.39 µM; 340,000 tested, 0.99% active; AID 492956;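 active = inhibition above the mean over all tested compounds plus 3 SD, cut at about 30% in these data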;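 also: inhibitors block probe labeling of enzyme so polarization drops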
# PAFAH1B2 FP inh: blocks human PAF acetylhydrolase 1b catalytic subunit 2; P68402; recombinant PAFAH1B2, FP-rhodamine activity probe, fluorescence polarization; inhibition, % at 3.39 µM; 340,000 tested, 1.2% active; AID 492953;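 active = inhibition above the mean of all tested compounds plus 3 SD, cut at about 24% in these data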
# Target sequence (P68402 whole entry, looked up): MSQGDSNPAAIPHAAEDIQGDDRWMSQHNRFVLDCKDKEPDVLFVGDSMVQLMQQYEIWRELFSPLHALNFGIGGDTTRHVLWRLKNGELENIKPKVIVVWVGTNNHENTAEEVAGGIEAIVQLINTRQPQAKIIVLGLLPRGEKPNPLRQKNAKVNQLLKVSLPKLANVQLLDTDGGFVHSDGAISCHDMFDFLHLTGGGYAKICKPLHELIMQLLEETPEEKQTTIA
# PREPL inh cf: human PREPL inhibition, confirmation. inhibition, % at 5.96 µM. shares compounds with PREPL inhibitor. recombinant PREPL, fluorescence polarization activity probe. 2,000 tested, 67% active
# A number is an active result; – = inactive; · = not tested or not shown. Hits are enriched below; roughly 3.5% of the tested compounds scored in any of these assays. Rule as the data show it, unless noted: active = inhibition above about 43%; inactive = the rest.
SMILES,pPAFAH FP inh,PAFAH1B3 FP inh,PREPL inhibitor,Apaf1 inhib,PAFAH2 inh,PAFAH1B2 FP inh,PREPL inh cf
CN(C(=O)c1ccc(NC(=O)Cc2ccc(NC(=O)C3CCCN(C(=O)C4CCCC4)C3)cc2)cc1)C1CC1 (centres undefined),–,–,–,–,–,–,·
N#Cc1cc([N+](=O)[O-])ccc1N1CCN(c2ccccc2O)CC1,–,–,53,–,–,–,48
CN(C)S(=O)(=O)c1ccc(NC(=O)CSc2nc3ccccc3n2-c2ccccc2)cc1,–,–,–,–,–,–,·
CCO[C@H]1OC(C(=O)N2CCN(Cc3ccc4c(c3)OCO4)CC2)=C[C@@H](c2ccc(Br)cc2)[C@@H]1CCCO,–,–,47.2,–,–,–,44.2
Cn1c(=O)c2c(nc(CN3CCN(C(=O)c4ccco4)CC3)n2CC(=O)C(C)(C)C)n(C)c1=O,–,–,–,–,–,–,·
CCOc1ccc(-c2nc(-c3ccccc3)no2)cc1OCC,–,–,–,–,–,–,·
Cc1c(CCC(=O)NCCCn2ccnc2)c(=O)oc2c(C)c3oc4c(c3cc12)CCCC4,–,–,49,–,–,–,–
O=C(C1=C[C@@H](c2ccc(C(F)(F)F)cc2)C[C@@H](OCCCCO)O1)N1CCN(Cc2ccc3c(c2)OCO3)CC1,–,–,70.2,–,–,–,60.4
Cc1cc(OC(=O)c2cc(Br)ccc2Cl)c([N+](=O)[O-])c(=O)[nH]1,–,–,–,–,–,–,·
C/C(CC(=O)Nc1c(C)cc(C)cc1C)=N\NC(=O)Cc1ccccc1,–,–,–,–,–,–,·
COc1ccc(CCN(C)C(=O)C2CCN(Cc3ccc(C)cc3)CC2)cc1OC,–,–,–,–,–,–,·
CC(CNC(=O)CN(C)CC(=O)Nc1ccccc1Br)c1ccccc1 (centres undefined),·,–,·,–,–,–,·
C[C@H]1CN([C@@H](C)CO)C(=O)c2cccc(NS(=O)(=O)c3ccc(Cl)cc3)c2O[C@@H]1CN(C)CC1CCCCC1,–,–,61,–,–,–,50
Nc1nn(-c2ccccc2)c(N)c1N=Nc1ccccc1F,–,–,53.5,–,–,–,55.6
C=C(C)C1CC=C(C)/C(=N/NC(=O)CNc2ccc(OCC)cc2)C1 (centres undefined),–,–,46,–,–,–,–
C/C(=N\Nc1nc2ccccc2s1)c1cccs1,–,–,45,–,–,–,51
CCOc1ccc(OCc2cccc(C(=O)O)c2)cc1,–,–,–,–,–,–,·
O=C(O)c1cccc(N2C(=O)c3cccc4cccc(c34)C2=O)c1,·,–,·,–,–,–,·
C[C@@H]1CN([C@@H](C)CO)C(=O)Cc2cc(NC(=O)Nc3cccc4ccccc34)ccc2O[C@@H]1CN(C)S(C)(=O)=O,–,–,45,–,–,–,–
C[C@H](CO)N1C[C@H](C)[C@@H](CN(C)C(=O)Nc2ccc(C(F)(F)F)cc2)Oc2ccc(NC(=O)c3ccncc3)cc2C1=O,–,–,51,–,–,–,46
Cc1ccc(CC(=O)Nc2ncc([N+](=O)[O-])s2)cc1,–,–,–,–,–,–,·
Cc1cccc(C2CC(c3ccc(F)cc3)Nc3nc(N)nn32)c1 (centres undefined),–,–,51,–,–,–,55
COc1ccc(C(=O)Nc2ccccc2C(=O)Nc2ccccc2C(=O)O)cc1,–,–,–,–,–,–,·
O=C(c1ccccc1)c1coc2ccc(O)c(CN3CCOCC3)c12,–,–,43,–,–,–,44
Cc1ccc(NC(=O)NCCCN2CCCC2=O)cc1C,–,–,–,–,–,–,·
SMILES,pPAFAH FP inh,PAFAH1B3 FP inh,PREPL inhibitor,Apaf1 inhib,PAFAH2 inh,PAFAH1B2 FP inh,PREPL inh cf
CCOc1ccc(NC(=S)Nc2ccc3nsnc3c2)cc1,–,53.9,43.8,–,52.0,33.8,–
CCOc1ccc(CN2CCC(n3nccc3NC(=O)c3ccccc3OC)CC2)cc1,–,–,–,–,–,–,·
Cc1cc(NCc2ccccn2)n2ncc(-c3ccc(Cl)cc3)c2n1,–,·,49,–,·,·,–
O=C(C1=C[C@@H](c2ccc(Br)cc2)C[C@@H](OCc2ccc(CO)cc2)O1)N1CCN(Cc2ccc3c(c2)OCO3)CC1,–,–,45.0,–,–,–,58.6
O=S1(=O)CCN(OCc2ccc(F)cc2Cl)CC1,–,–,–,–,–,–,·
COc1ccc(C2CC(c3cccc(OC)c3)n3nc(N)nc3N2)cc1 (centres undefined),–,–,46,–,–,–,52
CCc1noc(C)c1C(=O)Nc1nc(-c2ccccc2)c(C(C)=O)s1,–,–,80,–,–,–,–
CCOc1ccc(NC(=O)NNC(=O)c2cccnc2)cc1,–,–,–,–,–,–,·
O=[N+]([O-])c1ccc(CN2CCN(c3ccc([N+](=O)[O-])cc3)CC2)cc1,–,–,45,–,–,–,51
COC(=O)c1ccc(N2CCN(c3ccccc3)CC2)c(NC(=O)C2CC2)c1,–,–,50,–,–,–,–
CC1(C)C(=O)Nc2ccccc2N1C(=O)COC(=O)Cc1ccc(Cl)c(Cl)c1,–,–,47,–,–,28,–
COc1ccc(N2CCN(c3ncnc4c3[nH]c3ccccc34)CC2)cc1,–,–,52,–,–,–,46
Cc1cc(C)cc(OCC(=O)OCC(=O)Nc2cc(S(=O)(=O)N3CCOCC3)ccc2C)c1,–,–,–,–,–,–,·
O=C(C1=C[C@H](c2ccc(C(F)(F)F)cc2)C[C@H](OCc2ccc(CO)cc2)O1)N1CCN(Cc2ccc3c(c2)OCO3)CC1,–,–,45.8,–,–,–,43.9
Cc1cccc(NC(=S)NNC(=O)c2cccc([N+](=O)[O-])c2)c1,–,–,–,–,–,–,·
Cc1cccc(NCC(=O)N/N=C\c2ccccn2)c1,–,–,–,–,–,–,·
Cc1c(Cl)cccc1NC(=O)CSC(C)c1nc2ccccc2c(=O)[nH]1 (centres undefined),–,–,–,–,–,–,·
CCOc1ccc(NC(=O)Nc2ccc3nsnc3c2)cc1,–,–,–,–,–,–,·
Cc1cc[n+](CC[n+]2ccc(C)cc2)cc1,–,–,–,–,–,–,·
N/C(=N\OC(=O)c1ccc([N+](=O)[O-])cc1)c1ccc(Br)cc1,–,–,–,–,–,–,·
O=[N+]([O-])c1ccc(N2CCN(Cc3cccc([N+](=O)[O-])c3)CC2)cc1,–,–,45,–,–,–,44
C[C@H](CO)N1C[C@H](C)[C@@H](CN(C)S(=O)(=O)c2cccs2)Oc2c(NC(=O)Cc3ccccc3)cccc2C1=O,–,–,43,–,–,–,–
